# Source: ChEMBL document CHEMBL1143052, “Synthesis, antimicrobial, and QSAR studies of substituted benzamides” (2007)
# What was measured:
# Aspergillus parasiticus = experiment: Antifungal activity against Aspergillus parasiticus MTCC 8189 by serial dilution method; format: functional
# How it was run: (§1)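 Broth serial dilution against the fungus in Sabouraud dextrose broth-I.P., run like the antibacterial assay. Compounds came from a DMSO stock, and MIC was determined.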
# Bacillus subtilis = experiment: Antibacterial activity against Bacillus subtilis MTCC 2063 after 24 hrs; format: functional
# How it was run: (§2)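 Serial broth dilution in double-strength nutrient broth-I.P. Bacteria were grown for 24 h at 37 °C. A DMSO stock was diluted into 1 mL broth tubes to span 5–0.156, then inoculated with a saline suspension of the organism. Tubes were incubated at 37 °C for 24 h and MIC was read. Extra dilutions of the stock then set the exact MIC.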
# Staphylococcus aureus = experiment: Antibacterial activity against Staphylococcus aureus MTCC 2901 after 24 hrs
# Escherichia coli = experiment: Antibacterial activity against Escherichia coli MTCC 1652 after 24 hrs; format: functional; how it was run: as §2
# Aspergillus ficuum = experiment: Antifungal activity against Aspergillus ficuum MTCC 8184 by serial dilution method; format: functional; how it was run: as §1
-log(1/MIC) (Aspergillus parasiticus),"pMIC, log(1/MIC) (Bacillus subtilis)",-log(1/MIC) (Staphylococcus aureus),"pMIC, log(1/MIC) (Escherichia coli)",-log(1/MIC) (Aspergillus ficuum),-log(1/MIC) (Escherichia coli),Structure (SMILES)
1.3,1,1.3,1.2,1.6,,O=C(Nc1ccccc1O)c1ccccc1Cl
1.23,0.93,1.11,1.23,1.43,,O=C(Nc1ccccc1O)c1ccccc1
1.3,0.96,1.16,1.26,1.56,,Cc1cccc(C(=O)Nc2ccccc2O)c1
1.26,0.96,1.16,1.2,1.56,,Cc1ccc(C(=O)Nc2ccccc2O)cc1
1.3,1.1,1.16,1.2,1.6,,O=C(Nc1ccccc1O)c1cccc(Cl)c1
1.52,1.07,1.26,1.2,1.67,,O=C(Nc1ccccc1O)c1cc([N+](=O)[O-])ccc1Cl
1.71,1.41,1.41,1.41,1.71,,COc1cccc(C(=O)Nc2ccccc2O)c1[N+](=O)[O-]
1.3,1,1.3,1.17,1.6,,O=C(Nc1ccc(O)cc1)c1cccc(Cl)c1
1.2,0.96,1.26,1.12,1.45,,O=C(Nc1ccccc1O)c1ccccc1O

# More lines, now with the values behind:
Structure (SMILES),-log(1/MIC) (Aspergillus parasiticus),"pMIC, log(1/MIC) (Bacillus subtilis)",-log(1/MIC) (Staphylococcus aureus),"pMIC, log(1/MIC) (Escherichia coli)",-log(1/MIC) (Aspergillus ficuum),-log(1/MIC) (Escherichia coli)
COC(=O)c1cccc(O)c1NC(=O)c1ccccc1OCc1ccccc1,1.83,1.48,1.48,1.35,1.78,
O=C(Nc1ccc(O)cc1)c1ccccc1Cl,1.31,1,1.3,1.17,1.6,
O=C(Nc1ccc(O)cc1)c1cc([N+](=O)[O-])ccc1Cl,1.58,1.27,1.37,1.27,1.58,
COc1cccc(C(=O)Nc2ccc(O)cc2)c1[N+](=O)[O-],1.53,1.26,1.36,1.26,1.36,
O=C(Nc1ccccc1O)c1c(O)ccc2ccccc12,1.35,1.35,1.23,1.29,1.65,
O=C(Nc1ccccc1)c1ccc2ccccc2c1O,1.3,1.13,1.26,1.17,1.44,
O=C(/C=C/c1ccccc1)Nc1ccc(O)cc1,1.58,0.98,1.28,1.16,1.58,
Cc1cccc(C(=O)Nc2ccc(O)cc2)c1,1.26,1.04,1.26,1.2,1.56,
O=C(Nc1ccccc1O)c1ccc2ccccc2c1O,1.62,1.2,1.25,1.21,1.58,
O=C(Nc1ccc(O)cc1)c1ccccc1,1.24,0.93,1.23,1.23,1.53,
Cc1ccc(C(=O)Nc2ccc(O)cc2)cc1,1.32,0.96,1.26,1.26,1.56,
O=C(Nc1ccccc1)c1ccccc1OCc1ccccc1,1.69,1.3,1.39,1.3,1.69,
O=C(Nc1ccccc1)c1cc([N+](=O)[O-])ccc1Cl,1.42,1.15,1.35,1.2,1.55,
O=C(Nc1ccc(O)cc1)c1cc([N+](=O)[O-])cc([N+](=O)[O-])c1,1.69,1.38,1.38,1.38,1.69,
O=C(Nc1ccccc1)c1c(O)ccc2ccccc12,1.65,1.35,1.35,1.35,1.65,
O=C(Nc1ccc(O)cc1)c1c(O)ccc2ccccc12,1.65,1.35,1.23,1.35,1.65,
O=C(Nc1ccc(O)cc1)c1ccc2ccccc2c1O,1.62,1.25,1.32,1.22,1.57,
O=C(Nc1ccccc1O)c1cc([N+](=O)[O-])cc([N+](=O)[O-])c1,1.69,1.38,1.38,1.38,1.58,
O=C(O)c1cn(C2CC2)c2cc(N3CCNCC3)c(F)cc2c1=O [CIPROFLOXACIN],,3.33,3.33,,,3.33
O=C(Nc1ccc(O)cc1)c1ccccc1O [OSALMID],1.26,0.96,1.26,1.2,1.56,
O=C(O)c1ccccc1O [SALICYLIC ACID],3.1,,,,3.1,
